Experimental data as given in article PMC7614726 (ACS chemical neuroscience, 2020).

Legend:
[1] = tested on: acetylated α-tubulin in human whole blood lymphocytes; assay: Human whole blood assay, acetylated α-tubulin by flow cytometry; format: cell-based; settings: 10 and 30 μM
In short: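 Whole blood from healthy volunteers (25 μL) was mixed with compound diluted in RPMI 1640/10% FBS, with 0.1% DMSO final in controls. Incubation was 30 min at 37°C/5% CO2, then 3.5 h more after adding medium. Cells were lysed/fixed 10 min at room temperature and permeabilised 20 min on ice. Staining used AF647-labelled anti-acetylated α-tubulin or isotype control, 20–30 min on ice. Flow cytometry used a lymphocyte gate.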

[2] = Precipitation on addition to culture medium; format: physicochemical; settings: culture medium (RPMI 1640, 10% FBS)
[3] = tested on: wild-type SCG neurons; assay: Axonal transport of mitochondria in dissociated wild-type SCG neurons; format: cell-based, mouse; settings: 100 nM T-3796106, 250 nM T-3793168, 1 μM Tubastatin A, 24 h
[4] = tested on: SCG neurons expressing HSPB1^S135F; assay: Axonal transport of mitochondria in SCG neurons expressing HSPB1 S135F; format: cell-based, mouse; settings: 24 h, 100 nM T-3796106, 250 nM T-3793168, 1 μM Tubastatin A
In short: (§1)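 Medium contained NGF, 10% FBS and 4 μM aphidicolin. Nuclei were microinjected with mutant human HSPB1 plus mito-EGFP (total DNA ≤0.05 μg/μL). Controls got DMSO. Spinning-disk confocal at 37°C/5% CO2, […], frames 1 s apart for 2 min, 4–5 neurons per dish. Difference Tracker counted moving particles per 1000 pixels.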

[5] = tested on: SCG neurons expressing HSPB1^P182L; assay: Axonal transport of mitochondria in SCG neurons expressing HSPB1 P182L; format: cell-based, mouse; settings: 100 nM T-3796106, 250 nM T-3793168, 1 μM Tubastatin A
In short: as §1

Row | Compound | Levels of acetylated a-tubulin at 10 versus 30 μM [1] | Concentration showing some precipitate when added in the culture medium [2] [µM] | Number, average and maximum velocity of axonally transported mitochondria [3] | Average and maximum speed of mitochondria movement [4] | Rescue of anterograde mitochondrial transport (number of moving mitochondria) [4] | Effect on mitochondrial movement [5]
1 | O=C(CCCCCCNC(=O)c1cnc(N(c2ccccc2)c2ccccc2)nc1)NO [ACY-1215] | almost the same | 300 | – | – | – | –
2 | CN1CCc2c(c3ccccc3n2Cc2ccc(C(=O)NO)cc2)C1 [Tubastatin A] | almost the same | – | no significant change | unaffected by any of these treatments | rescue of anterograde axonal transport | no effect on mitochondrial movement
